# Experimental data published in ChEMBL document CHEMBL4513216, “Probing the Open Global Health Chemical Diversity Library for Multistage-Active Starting Points for Next-Generation Antimalarials” (ACS Infect Dis, 2020).
# Assay: Toxicity liver stage against HepG2, at 10uM
# Type: cell-based
# Parameters: test concentration 10 uM, cell line HepG2-A16-CD81EGFP
# Conditions: human, HepG2-A16-CD81EGFP cells; read-out: INHIBITION
# How it was run: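 Uninfected HepG2-A16-CD81EGFP cells, 3 × 10^3 per well, 1536-well, plated on prespotted compound at 10 μM final, parasite-free screening media added to match infected plates; puromycin 10 μM positive, DMSO 0.5% negative; run in parallel with 48 h PbLuc assay at 37 °C, 5% CO2; viability by CellTiter-Glo luminescence, normalized to controls.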
row,Compound,cytotoxicity at 10 µM [%]
1,O=C(NC1CCCC1)c1ccc(COCC(F)(F)F)o1,10.6
2,CCCNC(=O)COc1cccc(-c2nc(C(C)C)no2)c1,-77.9
3,COC(=O)N1CC[C@@]2(C1)[C@H](OC)CN(c1ccccc1)S2(=O)=O,5.78
4,COc1cccc(-c2nc(C)c(C(=O)NCCC(=O)O)s2)c1,8.69
5,O=C(CCc1nc2cc(Br)cnc2[nH]1)NCCCN1CCOCC1,-2.67
6,CCCS(=O)(=O)c1ccc(N2CCN(Cc3ccccc3)CC2)nn1,-5.93
7,O=C(NCC(O)(c1cccs1)C1CC1)NC1CCCCC1 (centres undefined),-2.25
8,Cc1noc(C)c1S(=O)(=O)NCC(C)(O)c1ccc2c(c1)OCO2 (centres undefined),0.331
9,O=C(Nc1cccnc1)C1CCN(c2cc(-n3ccnc3)ncn2)CC1,-3.3
10,O=C(NCCNc1cc(-n2cccc2)ncn1)c1cccs1,-2.56
11,CCOCC(=O)NCCC(O)c1ccoc1 (centres undefined),-4.59
12,CNC(=O)CS(=O)(=O)C1CCN(S(=O)(=O)c2cccc(C(C)=O)c2)CC1,5.85
13,COCCN1C(=O)C2(CCC(C(=O)Nc3ccc(C)cc3)CC2)N=C1C (centres undefined),12.3
14,CCNC(=O)CC1CC2(CCN(C(C)=O)CC2)c2cc(F)ccc21 (centres undefined),6.83
15,CCN(CC)[C@H]1COC[C@@H]2CN(Cc3cnn(C)c3)C[C@@H]21,11.5
16,CC(C)n1cnc(-c2nc(C(=O)N3CCCC3)c3ccccn23)c1,6.47
17,Cc1cccc(S(=O)(=O)N2Cc3c(CN(C)C)nn(C)c3C2)c1,-0.53
18,COc1ccc(NC(=O)CSc2nncn2-n2cccc2)c(OC)c1,-2.74
19,Cc1ccc(-c2[nH]c3ccccc3c2C(=O)O)c(C)c1,12.3
20,CC(C)CN1CCC2(CCN(C(=O)c3ccc(F)cc3)CC2)C1=O,8.06
21,CCn1c(SCC(N)=O)nnc1C(C)NC(=O)c1ccc(Cl)cc1 (centres undefined),-36.4
22,CCn1nc(C)c2c1cnn2CC(=O)N1CCN(C)CC1,4.92

row,Compound,cytotoxicity at 10 µM [%]
1,c1cnnc(N[C@@H]2CC[C@@H]3CN(Cc4c[nH]c5ccccc45)C[C@@H]32)c1,3.33
2,Nc1cc(-c2c[nH]nc2C2CCN(C(=O)C3CCCC3)C2)ccn1 (centres undefined),7.49
3,Cc1nc(NCc2ccccc2)cc(C(C)Cn2nc(C)c(C)c2C)n1 (centres undefined),7.03
4,Cc1cc(-c2cncnc2)nc(C2CCCN2S(C)(=O)=O)n1 (centres undefined),-6.21
5,Cc1noc(C)c1-c1ccc(C2CCCN2C(=O)c2cccnn2)nc1 (centres undefined),-18.9
6,Cc1cccc(C(=O)N2CCCC[C@]3(C)NC(=O)CCC[C@H]23)n1,-21.3
7,O=C(NC1CC1)C1(Cc2cc(-c3ccc(F)cc3F)no2)CCOCC1,11
8,Cc1nc(O)c2nnn(C[C@H]3CCCN3C(=O)c3cccs3)c2n1,-25.6
9,CNc1cc(C2CCCN2Cc2ccccc2C(=O)O)ccn1 (centres undefined),-5.28
10,Cc1cc(C(=O)NCc2ccc(F)cc2)c2c(C3CCCN3)noc2n1 (centres undefined),7.16
11,Cc1nnc(CN2CCCCC2c2nc(-c3ccccc3)no2)s1 (centres undefined),-48.5
12,CC1CCCN(C(=O)c2cn(-c3ccc(C(F)(F)F)cn3)nn2)C1 (centres undefined),-51.3
13,CN1CCN(C(=O)c2cccs2)Cc2ccccc21,-43.9
14,CCOc1ccccc1CCNC(=O)NCC(O)c1cccs1 (centres undefined),-4.47
15,O=C(C1CCCC1)N1CCC(C(O)c2ccc(F)cc2)CC1 (centres undefined),8.54
16,N#CC(NC(=O)c1cccc2c1OCCO2)c1ccc(F)cc1F (centres undefined),-2.61
17,CN1CCN(CCNC(=O)c2sccc2C2CC2)CC1,-149
18,Cn1ncc2c(=O)[nH]c(N3CCCC3c3cccc(Cl)c3)nc21 (centres undefined),19.6
19,CC(C)NC(=O)NC(C)c1ccc(-c2ccncc2)cc1 (centres undefined),0.67
20,O=C(CCSc1ccccc1F)N1CCN(c2cnccn2)CC1,-51.7
21,Cc1nc(-c2ccc(CC(=O)N3CCN(C(=O)C(C)C)CC3)cc2)cs1,12.8
22,COC(=O)c1ccc(N2CCN(C(=O)C3CC3)C(C)C2)cc1 (centres undefined),-1.07

row,Compound,cytotoxicity at 10 µM [%]
1,c1ccc(N2CCC(NCc3cccc4cn[nH]c34)C2)cc1 (centres undefined),13.6
2,O=C(c1ccc(-n2ccnc2)cc1)N1CCCC1,-7.55
3,CC(C)c1n[nH]c(C2CN(C(=O)COCC(F)(F)F)CCO2)n1 (centres undefined),-10.3
4,Cc1cccc(S(=O)(=O)N2CSCC2C(=O)NC(C)(C)C)c1 (centres undefined),-3.75
5,O=C(CN1CCc2ccccc21)NCc1ccc(Cl)cc1,12.4
6,Cc1noc(C)c1CNC(=O)N1CCC(CN2CCC(C)CC2)CC1,6.62
7,O=C(Cc1ccc2c(c1)CCO2)N1CCCC1Cn1cccn1 (centres undefined),-149
8,CC(C)n1cc(CN2CCCN(C(=O)c3ccnn3C)CC2)cn1,2.79
9,CC(NC(=O)C1CCCC1)c1nc(-c2ccccc2)c[nH]1 (centres undefined),6
10,CCN(CC)Cc1ccccc1NC(=O)N(C)Cc1ccc(OC)cc1,10.7
11,COc1ncccc1C(=O)N1CCCC1c1c(C)n[nH]c1C (centres undefined),10.7
12,CC(c1nnc(-c2ccccc2)o1)N1CCC(Nc2ccccc2)CC1 (centres undefined),5.1
13,Cc1cnn(C2CN(Cc3noc(C)n3)C2)c1,40.3
14,Cc1n[nH]c(C2CN(C(=O)c3cc(Cl)c[nH]3)CCO2)n1 (centres undefined),3.95
15,Cc1occc1C(=O)N1CCC2(CC1)C(c1cnn(C)c1)CC(=O)N2C (centres undefined),5.66
16,O=c1cc(Cn2cncn2)nc2n1CCCN(CC1CC1)C2,-2.65
17,Cc1ncc(CN2CCN(C(=O)N(C)C)[C@@H]3CS(=O)(=O)C[C@@H]32)cn1,7.86
18,Cc1cc(-c2c(C)c(-c3cnn(C)c3)nc(N)c2C#N)oc1C,-93.5
19,CC(Nc1nc(-c2ccccc2)nc2c1CCNCC2)c1cccnc1 (centres undefined),-0.587
20,CCc1ccc(CN2CCN(C)C3(CCC(=O)N(CC4CC4)CC3)C2)o1 (centres undefined),-2.77
21,CN(Cc1ccc2nsnc2c1)CC1(O)CCNC1 (centres undefined),-11.7
22,CCc1cc(NCCC(F)(F)F)nc(N2CCOCC2)n1,-4.65

row,Compound,cytotoxicity at 10 µM [%]
1,CCN(Cc1cccc(C(=O)Nc2c(C)cnn2C)c1)[C@H]1COC[C@@H]1O,-1.58
2,CC(c1ccon1)N(C)C(=O)C1CCN(C2CCCCC2)CC1 (centres undefined),-20.2
3,CN1CC(C(=O)N2CCN(c3cccc(Cl)c3)C(=O)C2)NC1=O (centres undefined),-3.94
4,CC(C)N1CCC(N2CCCC(C(=O)NCC3(C)COC3)C2)CC1 (centres undefined),-5.62
5,CC(=O)N1CCc2c(nc(N(C)C)nc2N(C)CCO)C1,-2.48
6,Cc1ccccc1C(C(=O)N(C)CCc1cnn(C)c1)N(C)C (centres undefined),-3.57
7,Fc1ccc(N2CCN(CCCc3cn[nH]c3)CC2)cc1,-144
8,Cc1nc[nH]c1-c1c(-c2ccccc2)ncn1C1CCNC1 (centres undefined),-52.4
9,Cc1ccc(CN2CC3(CCN(C(=O)C4CC4)CC3)CC2C(=O)O)o1 (centres undefined),1.52
10,Cc1csc2c(N3CCC(NCCCc4cnn(C)c4)CC3)ncnc12,0.301
11,Cc1cccc2ncn(C(C)Cn3cccn3)c(=O)c12 (centres undefined),-4.4
12,O=C(c1cccnc1O)N1CCOC(Cc2cccc(C(F)(F)F)c2)C1 (centres undefined),2.26
13,O=C(CCCn1cnnn1)N1CCC(c2ccncc2)CC1,-4.8
14,Cc1cc(C(=O)N2CCc3[nH]cnc3C2C(=O)O)c(-c2ccccc2)o1 (centres undefined),-1.33
15,Cc1nc[nH]c1CN1CCCC(CNC(=O)c2ccc(N)nc2)C1 (centres undefined),1.56
16,CCNC(=O)N1C[C@@H](NC(C)=O)[C@H](c2ccc(C)o2)C1,-8.82
17,Cc1ccccc1CCC1CCCN(Cc2c(C)[nH]c(=O)[nH]c2=O)C1 (centres undefined),5
18,c1nc2c(c(NCCCn3cncn3)n1)CCN(CC1CCOC1)CC2 (centres undefined),-10.6
19,Cc1ccc(C)c(OC(C)C(=O)Nc2cccnc2)c1 (centres undefined),7.39
20,CCN(Cc1ccoc1)Cc1nc(COC)no1,-0.566
21,CNc1ncc(C(=O)N2CCCC(CO)(CCCOC)C2)cn1 (centres undefined),-44.4
22,CCC(Oc1ccc(N(C)S(C)(=O)=O)cc1)C(=O)NC (centres undefined),0.0646

row,Compound,cytotoxicity at 10 µM [%]
1,O=C(Cc1ccc(F)cc1)NCCNc1cc(N2CCCC2)ncn1,-8.37
2,C[C@@H]1CN(CC(C)(C)N2CCCCC2)C[C@@]1(O)C1CC1,-0.519
3,COc1ncccc1NC(=O)N(C1CC1)C(C)C(C)C (centres undefined),8.42
4,CCOc1ncccc1NC(=O)N1CCC(CN2CCOCC2)CC1,-13.6
5,Cn1cc(NC(=O)N2CCC(OCc3ccccc3)CC2)ccc1=O,-5.75
6,COc1ccccc1OCCNCc1c(C(C)C)nn(C)c1N(C)C,-12.8
7,COc1cc(CNCCc2cnn(C)c2)cc(OC)c1OC,-9.51
8,O=C(c1ccc(NC2CC2)nc1)N1CCCC(n2ccnc2)C1 (centres undefined),-3.81
9,COc1ccccc1OCC(=O)NS(=O)(=O)c1ccc(Cl)s1,-4.93
10,Cc1ccc(C(=O)NC2CCN(C(=O)Nc3ccncc3)CC2)o1,1.48
11,CN(C(=O)c1cccc(Cl)c1)C1CCN(c2ccccn2)CC1,-8.8
12,CCN1C[C@@H]2CN(C(=O)NCc3ccccc3)CCC[C@]2(C(=O)O)C1,3.47
13,O=C(NCCc1ccncc1)[C@@H]1CC[C@@H]2[C@@H](CCN2Cc2ccco2)O1,1.15
14,Cc1cnc(N2C[C@H]3CN(Cc4csc(C)n4)C(=O)[C@H]3C2)nc1,12
15,CCOC1COC2(CCN(Cc3cccc(F)c3)CC2)C1 (centres undefined),5.47
16,CC(C)COC1CC2(CCN(Cc3nccn3C)CC2)C1,-158
17,CN1CC2(CCN(C(=O)c3cccnc3)CC2)c2cccc(F)c21,6.17
18,c1coc(CN2CCOC3(COCCN(Cc4ccncc4)C3)C2)c1 (centres undefined),4.03
19,CS(=O)(=O)N1C[C@H]2CC[C@@H](C1)N(C/C=C/c1ccc(F)cc1)C2,-15.5
20,CCn1[nH]c(C)c2c(C(F)(F)F)cc(=O)nc1-2,-1.26
21,CN(C)S(=O)(=O)N1C[C@H]2CC[C@@H](C1)N(Cc1ccc3[nH]ccc3c1)C2,3.07
